One compound from ChEMBL document CHEMBL3352313 (J Med Chem, 2014) can be followed below.

Data set [1] can be described thus: Fraction unbound in rat brain at 5 uM incubated for 4 hrs at 37 degC by equilibrium dialysis based LC/MS/MS analysis. In kind it is ADME, tissue-based. The procedure, abridged: (§1)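 Fraction unbound measured in rat and human plasma and in rat brain homogenate.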
For orientation: In equilibrium dialysis only unbound substance equilibrates across the membrane.

A further data set relates to Plasma. Description: Fraction unbound in rat plasma at 5 uM incubated for 4 hrs at 37 degC by equilibrium dialysis based LC/MS/MS analysis. It counts as ADME, cell-free. The procedure, abridged:
as §1

Data set [2] deals with T1, Muscarinic acetylcholine receptor M5 (Homo sapiens) (UniProt P08912).
T1 sequence (whole entry): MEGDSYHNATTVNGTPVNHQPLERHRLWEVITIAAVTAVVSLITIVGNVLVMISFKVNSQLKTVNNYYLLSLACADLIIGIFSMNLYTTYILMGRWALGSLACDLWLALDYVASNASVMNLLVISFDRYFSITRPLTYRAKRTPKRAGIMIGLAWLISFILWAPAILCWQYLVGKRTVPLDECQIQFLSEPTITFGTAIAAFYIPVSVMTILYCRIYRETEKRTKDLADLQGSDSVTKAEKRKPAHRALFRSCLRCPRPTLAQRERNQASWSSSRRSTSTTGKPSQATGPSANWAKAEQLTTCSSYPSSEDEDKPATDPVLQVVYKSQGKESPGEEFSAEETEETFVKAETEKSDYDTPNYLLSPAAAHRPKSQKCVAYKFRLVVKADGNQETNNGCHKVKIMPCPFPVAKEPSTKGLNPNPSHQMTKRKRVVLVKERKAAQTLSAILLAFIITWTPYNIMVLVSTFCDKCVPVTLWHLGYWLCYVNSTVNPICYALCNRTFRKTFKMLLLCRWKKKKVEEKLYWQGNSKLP
Description: Positive allosteric modulator activity at human muscarinic acetylcholine receptor subtype 5 expressed in CHO cells by calcium mobilization assay relative to acetylcholine. It counts as functional, cell-based. (Calcium flux is commonly read through the fluorescence of an indicator in the cells.)

For data set [3], the target named is Muscarinic acetylcholine receptor M3 (Homo sapiens, UniProt P20309). Description: Activity at human muscarinic acetylcholine receptor subtype 3 expressed in CHO cells by calcium mobilization assay. In kind it is functional, cell-based. The procedure, abridged:
(§2)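 Muscarinic subtype selectivity by fluorescence calcium mobilization in highly expressing CHO lines with similar receptor levels; Gi/o-coupled M2 and M4 cells co-transfected with chimeric Gqi5 to couple to Ca2+ mobilization. Read-outs are PAM EC50 and ACh max response. Mean ± SEM of at least three independent determinations.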

A short description of data set [4]: Plasma clearance in Sprague-Dawley rat 1 mg/kg, iv administered as single dose by LC/MS/MS utilizing electrospray ionization method. In kind it is ADME, organism-based. Also noted: dose 1 mg/kg, route intravenous.
Data set [5] is described as follows: Apparent permeability in human Caco2 cells. In kind it is ADME, cell-based. The note with it: caco-2.
Data set [6] deals with T1, Muscarinic acetylcholine receptor M5 (Homo sapiens). Description: Displacement of [3H]NMS from human muscarinic acetylcholine receptor subtype 5 expressed in CHO cell membranes assessed as radioligand binding level by scintillation counting method. For orientation: In a radioligand displacement assay an active substance lowers the binding of a labelled ligand.
Data set [7] concerns the target Muscarinic acetylcholine receptor M3 (Rattus norvegicus, UniProt P08483). Description: Activity at rat muscarinic acetylcholine receptor subtype 3 expressed in CHO cells by calcium mobilization assay. It counts as functional, cell-based. The procedure, abridged:
as §2

The target in data set [8] is T1, Muscarinic acetylcholine receptor M5 (Homo sapiens). In words: Positive allosteric modulator activity at human muscarinic acetylcholine receptor subtype 5 expressed in CHO cell membranes assessed as fold shift in acetylcholine binding affinity by [3H]NMS binding based scintillation counting method.
The nature of data set [9]: Volume of distribution at steady state in Sprague-Dawley rat 1 mg/kg, iv administered as single dose by LC/MS/MS utilizing electrospray ionization method. In kind it is ADME, organism-based. Set-up: dose 1 mg/kg, route intravenous. The note with it: in vivo, read-out: Vdss.
Data set [10] deals with T2, Muscarinic acetylcholine receptor M4 (Homo sapiens, UniProt P08173).
T2 sequence (P08173 whole entry): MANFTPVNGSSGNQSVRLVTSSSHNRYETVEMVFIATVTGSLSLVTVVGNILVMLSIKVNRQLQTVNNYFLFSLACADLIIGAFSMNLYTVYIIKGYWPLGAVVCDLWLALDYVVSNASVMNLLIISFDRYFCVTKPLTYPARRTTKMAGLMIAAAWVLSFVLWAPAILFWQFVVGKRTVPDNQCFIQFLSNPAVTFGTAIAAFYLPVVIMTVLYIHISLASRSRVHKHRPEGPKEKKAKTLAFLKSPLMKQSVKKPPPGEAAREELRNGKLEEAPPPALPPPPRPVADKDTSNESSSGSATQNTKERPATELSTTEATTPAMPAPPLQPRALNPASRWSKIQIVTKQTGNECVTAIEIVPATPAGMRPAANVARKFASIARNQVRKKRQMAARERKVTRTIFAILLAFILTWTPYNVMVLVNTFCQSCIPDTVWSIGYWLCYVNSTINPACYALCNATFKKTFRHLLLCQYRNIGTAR
Description: Activity at human muscarinic acetylcholine receptor subtype 4 expressed in CHO cells co-transfected with chimeric Gqi5 by calcium mobilization assay. In kind it is functional, cell-based. The gist of the method: as §2

The target in data set [11] is Cannabinoid receptor 1 (Homo sapiens) (UniProt P21554). In words: Displacement of radioligand from human CB1 receptor at 10 uM. The gist of the method: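 Pan Labs lead profiling radioligand binding battery of 68 GPCRs, ion channels and transporters, with test compound present at 10 μM.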
Data set [12] has as its target T3, Muscarinic acetylcholine receptor M4 (Rattus norvegicus, UniProt P08485).
T3 sequence (P08485 whole entry): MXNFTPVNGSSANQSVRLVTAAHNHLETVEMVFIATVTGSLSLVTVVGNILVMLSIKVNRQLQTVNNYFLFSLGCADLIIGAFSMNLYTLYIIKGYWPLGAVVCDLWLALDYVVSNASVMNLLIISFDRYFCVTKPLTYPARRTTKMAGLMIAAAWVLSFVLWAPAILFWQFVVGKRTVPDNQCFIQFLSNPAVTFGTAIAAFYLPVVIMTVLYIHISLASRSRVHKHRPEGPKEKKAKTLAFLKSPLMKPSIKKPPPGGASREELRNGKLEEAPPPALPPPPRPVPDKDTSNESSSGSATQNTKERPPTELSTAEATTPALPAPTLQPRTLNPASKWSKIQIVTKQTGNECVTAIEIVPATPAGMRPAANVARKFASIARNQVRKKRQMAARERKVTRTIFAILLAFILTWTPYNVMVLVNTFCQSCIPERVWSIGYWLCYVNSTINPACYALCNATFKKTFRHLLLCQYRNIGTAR
Description: Activity at rat muscarinic acetylcholine receptor subtype 4 expressed in CHO cells co-transfected with chimeric Gqi5 by calcium mobilization assay. In kind it is functional, cell-based. The procedure, abridged: as §2

For data set [13], the target named is T1, Muscarinic acetylcholine receptor M5 (Homo sapiens). In words: Positive allosteric modulator activity at human muscarinic acetylcholine receptor subtype 5 expressed in CHO cells assessed as fold shift in acetylcholine-induced response at 10 uM by calcium mobilization assay. It counts as functional, cell-based. The gist of the method:
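In hM5 CHO cells by calcium mobilization, PAM at a fixed 10 μM or vehicle is added before an ACh concentration-response curve. Fold shift is the ratio of ACh potency without PAM to potency with PAM.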

The term EC50 denotes the concentration at which the effect is half-maximal. As a reminder, the clearance is a measure of how efficiently the substance is removed, as volume per time. Lower therefore signals inefficient removal. As usually defined, the inhibition is the share of the control response that was lost under treatment.

SMILES strings stand for the structures.

Cannabinoid receptor 1 (Homo sapiens), sequence (P21554 whole entry): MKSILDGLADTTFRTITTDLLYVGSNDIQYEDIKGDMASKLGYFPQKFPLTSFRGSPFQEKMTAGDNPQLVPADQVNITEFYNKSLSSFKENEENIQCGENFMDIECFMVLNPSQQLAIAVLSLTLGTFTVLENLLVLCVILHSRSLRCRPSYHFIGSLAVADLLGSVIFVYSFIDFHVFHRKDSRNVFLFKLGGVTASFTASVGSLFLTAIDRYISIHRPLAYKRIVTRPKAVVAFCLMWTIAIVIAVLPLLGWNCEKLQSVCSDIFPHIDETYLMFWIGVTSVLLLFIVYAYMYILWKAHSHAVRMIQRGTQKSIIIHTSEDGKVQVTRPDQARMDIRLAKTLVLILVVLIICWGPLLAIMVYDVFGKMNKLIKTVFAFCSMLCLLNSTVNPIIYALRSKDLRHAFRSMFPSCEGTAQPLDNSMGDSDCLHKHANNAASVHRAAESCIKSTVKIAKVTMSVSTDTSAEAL
Muscarinic acetylcholine receptor M3 (Rattus norvegicus, UniProt P08483), sequence (P08483 whole entry): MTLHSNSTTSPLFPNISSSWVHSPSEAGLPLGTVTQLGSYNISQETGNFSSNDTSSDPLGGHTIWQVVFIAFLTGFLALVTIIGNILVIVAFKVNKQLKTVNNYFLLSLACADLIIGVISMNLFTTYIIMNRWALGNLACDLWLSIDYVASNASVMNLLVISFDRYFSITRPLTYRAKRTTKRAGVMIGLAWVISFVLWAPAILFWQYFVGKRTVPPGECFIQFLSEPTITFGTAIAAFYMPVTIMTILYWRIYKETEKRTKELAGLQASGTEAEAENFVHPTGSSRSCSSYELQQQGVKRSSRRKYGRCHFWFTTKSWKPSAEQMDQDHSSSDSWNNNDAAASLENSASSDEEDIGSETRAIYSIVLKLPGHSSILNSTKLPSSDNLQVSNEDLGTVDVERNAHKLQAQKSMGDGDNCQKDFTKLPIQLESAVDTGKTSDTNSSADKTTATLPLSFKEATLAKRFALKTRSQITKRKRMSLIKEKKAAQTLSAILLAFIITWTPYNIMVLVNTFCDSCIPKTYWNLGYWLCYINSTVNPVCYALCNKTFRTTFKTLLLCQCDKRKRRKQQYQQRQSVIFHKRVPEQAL
Muscarinic acetylcholine receptor M3 (Homo sapiens, UniProt P20309), sequence (P20309 whole entry): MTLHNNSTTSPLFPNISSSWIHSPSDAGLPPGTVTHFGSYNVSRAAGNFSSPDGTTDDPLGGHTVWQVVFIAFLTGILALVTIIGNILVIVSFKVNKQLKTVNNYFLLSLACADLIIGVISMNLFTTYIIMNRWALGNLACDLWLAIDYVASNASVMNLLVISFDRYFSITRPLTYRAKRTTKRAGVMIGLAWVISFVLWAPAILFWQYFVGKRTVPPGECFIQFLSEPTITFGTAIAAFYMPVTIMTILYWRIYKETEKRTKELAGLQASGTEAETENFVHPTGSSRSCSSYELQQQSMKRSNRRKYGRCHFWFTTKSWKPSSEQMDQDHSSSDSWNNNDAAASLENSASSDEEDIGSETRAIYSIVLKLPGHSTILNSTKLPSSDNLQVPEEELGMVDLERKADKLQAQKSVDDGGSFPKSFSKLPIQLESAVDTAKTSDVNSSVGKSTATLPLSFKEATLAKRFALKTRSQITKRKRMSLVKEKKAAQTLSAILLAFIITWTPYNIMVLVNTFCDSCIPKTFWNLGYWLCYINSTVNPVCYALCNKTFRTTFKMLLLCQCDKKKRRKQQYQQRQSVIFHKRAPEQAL

Consider `CCN(Cc1ccccc1C(F)(F)F)C(=O)C1CCN(S(=O)(=O)c2ccc3[nH]ncc3c2)CC1`, for which the Fu worked out at 0.011 in [1] and 0.014 in the data set with Plasma. Besides, the %max is 96% in data set [2] and 97.1% in data set [6]. Also, the EC50 in data set [3] was 2.1 µM; in data set [7] it was 3.1 µM; in data set [10], above 30 µM; in data set [12], above 30 µM. In [4], the clearance came to 66 mL/min/kg. In addition, the Papp in data set [5] worked out at 2.5 ×10⁻⁵ cm/s. Besides, the results for the fold change (FC) in data set [8] and in data set [13] were 15 and 9, respectively. In addition, the Vd in data set [9] amounted to 1.6 L/kg. In addition, the inhibition in data set [11] worked out at 50%.
